From ChEMBL document CHEMBL4371092, “3,4- seco-Norclerodane Diterpenoids from the Roots of Polyalthia laui” (J Nat Prod, 2019)

Tests used:
[1] = tested on: MCF7; experiment: Cytotoxicity against human MCF7 cells after 72 hrs by MTT assay; assay type: cell-based; conditions: MCF7, 72 h
Summary of the method: (§1)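 Human tumour lines MCF7 (breast), HeLa (cervical carcinoma) and A549 (lung adenocarcinoma) were tested by MTT assay for cytotoxicity, with doxorubicin as the positive control.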

[2] = tested on: A549; experiment: Cytotoxicity against human A549 cells after 72 hrs by MTT assay; assay type: cell-based; conditions: A549, 72 h; summary of the method: as §1
[3] = Cytotoxicity against human C8166 cells after 72 hrs by MTT assay; assay type: cell-based
Summary of the method: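 C8166 cells were tested for cytotoxicity by MTT assay, with CC50 defined as the 50% cytotoxic concentration.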

[4] = Therapeutic index, ratio of CC50 for human C8166 cells to EC50 for HIV1 3B infected in human MT4 cells; assay type: toxicity, cell-based; conditions: read-out: Ratio CC50/EC50
Summary of the method: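 TI was computed as CC50/EC50. CC50 came from an MTT cytotoxicity assay on C8166 cells, and EC50 from inhibition of HIV-1 cytopathic effect, with AZT as the positive control.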

[5] = tested on: HeLa; experiment: Cytotoxicity against human HeLa cells after 72 hrs by MTT assay; assay type: cell-based; summary of the method: as §1
[6] = tested on: Human immunodeficiency virus 1; experiment: Antiviral activity against HIV1 3B infected in human MT4 cells assessed as reduction in virus-induced cytopathic effect by measuring number of syncytia after 3 days by inverted microscopic method; assay type: functional, organism-based; conditions: Human immunodeficiency virus 1, 3B, MT4, 72 h
Summary of the method: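 Anti-HIV-1 activity was scored as inhibition of viral cytopathic effect, and EC50 was taken as the 50% effective concentration. AZT (3′-azido-3′-deoxythymidine) was run as the positive control.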

SMILES	IC50 [1] [µM]	IC50 [2] [µM]	CC50 at 72 h [3] [µM]	selectivity ratio [4]	IC50 [5] [µM]	EC50 [6] [µM]
C/C(=C\C(=O)O)CC[C@@]1(C)[C@H](C)CC[C@]2(C)[C@@H]1CC[C@@H](O)[C@]2(C)O	> 10	> 10	> 200	> 7.3	> 10	27.4
CC(=O)[C@]1(C)CC[C@@H](C)[C@](C)(CC/C(C)=C/C(=O)O)[C@H]1CC(=O)O	> 10	> 10	> 200	> 16.4	> 10	12.2
CC1=CC(=O)C[C@@H]2[C@@](C)(CC/C(=C\C(=O)O)C(=O)O)[C@H](C)CC[C@@]12C	> 10	> 10	> 200	> 5.7	> 10	35.2
CO[C@@H]1OC(=O)C=C1CC[C@@]1(C)[C@H](C)CC[C@@]2(C)C(C)=C(C=O)C[C@H]12	> 10	> 10	> 200	> 11.9	> 10	16.8
Cc1cn([C@H]2C[C@H](N=[N+]=[N-])[C@@H](CO)O2)c(=O)[nH]c1=O [ZIDOVUDINE]			5230	338000		0.02
C[C@@H]1CC[C@@]2(C)C(C(=O)O)=CCC[C@@H]2[C@@]1(C)CC/C(=C\C(=O)O)C(=O)O	> 10	> 10	> 200	> 16.4	> 10	19.8
CC1=C(C(=O)O)C[C@@H]2[C@@](C)(CC/C(=C/C(=O)O)CO)[C@H](C)CC[C@@]12C	> 10	> 10	> 200	> 8.5	> 10	23.1
